{"source": "ChEMBL document CHEMBL5154772", "about": "“Biological Investigation of a Water-Soluble Isoginkgetin-Phosphate Analogue, Targeting the Spliceosome with In Vivo Antitumor Activity” (J Med Chem, 2022)", "key": {"[1]": {"assay": "Total clearance in C57BL/6J mouse at 9.103 mg/kg, ip administered as single dose measured up to 24 hrs", "type": "ADME, organism-based", "conditions": "in vivo", "outline": "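Male C57BL/6J mice, single IP dose. Tail-vein blood into sodium heparin for plasma. Twelve mice per route, three per pair of time points: 0.083 and 2 h, 0.25 and 4 h, 0.5 and 8 h, 1 and 24 h. Parameters derived from plasma concentration–time data.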"}, "[2]": {"assay": "Tmax in Beagle dog at 26.76 mg/kg, iv administered as single dose measured up to 24 hrs", "type": "ADME, organism-based, Canis lupus familiaris", "conditions": "in vivo", "outline": "(§1)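 Single intravenous dose. Mice were male C57BL/6J, 12 per route; tail-vein blood was collected under sodium heparin, with 3 mice sampled at each pair of times (0.083/2, 0.25/4, 0.5/8, 1/24 h). Dogs were male beagles (n=3); jugular blood was collected under K2 EDTA predose and at 0.083, 0.25, 0.5, 1, 2, 4, 6, 8 and 24 h. Plasma was prepared from the samples.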"}, "[3]": {"assay": "Cmax in Beagle dog at 26.76 mg/kg, iv administered as single dose measured up to 24 hrs", "type": "ADME, organism-based, Canis lupus familiaris", "set-up": "time < 24 hrs, dose 26.76 mg/kg, route iv", "conditions": "in vivo", "outline": "as §1"}, "[4]": {"assay": "Toxicity in C57BL/6 mouse assessed as change in spleen weight at 100 mg/kg, ip administered as single dose and measured after 15 days (reference value: 0.1 to 0.2 g)", "type": "organism-based", "conditions": "in vivo, 360 h, time 15 day", "outline": "(§2)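 Female C57BL/6 mice given one IP injection of 100 µL, at 50, 100, 250 or 500 mg/kg in sterile PBS, two mice per dose; PBS-injected controls. Behaviour checked right after and at 30 min. Body weight recorded every 2–3 days for 15 days, then liver, spleen and kidneys weighed.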"}, "[5]": {"test_system": "MCA-205", "assay": "Antitumour activity against mouse wild type MCA-205 cells implanted in C57BL/6 mouse assessed as decrease in tumour growth at 5 mg/kg,IT administered starting from day 7 post inoculation and thrice a week for 2 weeks", "type": "functional, organism-based", "outline": "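MCA205 WT fibrosarcoma cells were inoculated subcutaneously into the right flank of female C57BL/6 mice. Dosing was 5 mg/kg intratumoral, three times per week for two weeks, starting day 7 post-inoculation; controls were untreated. Tumor area was recorded every 3–4 days, and tumor size was measured at killing. Analysis was by one-way ANOVA.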"}, "[6]": {"assay": "Stability in human plasma assessed as compound remaining incubated up to 2 hrs by HPLC-MS/MS analysis", "type": "ADME, cell-free", "conditions": "read-out: Stability", "outline": "(§3)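 Incubation in mouse or human plasma for up to 2 h, with compound remaining expressed as a percentage.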"}, "[7]": {"assay": "Total clearance in Beagle dog at 26.76 mg/kg, iv administered as single dose measured up to 24 hrs", "type": "ADME, organism-based, Canis lupus familiaris", "conditions": "in vivo", "outline": "as §1"}, "[8]": {"assay": "Toxicity in C57BL/6 mouse assessed as change in body weight at 50 mg/kg, ip administered as single dose and measured after 15 days (reference value: 23.5 to 24.2 g)", "type": "organism-based", "conditions": "in vivo, 360 h, time 15 day", "outline": "as §2"}, "[9]": {"assay": "Metabolic stability in mouse liver microsomes assessed as parent compound remaining incubated for 45 mins in absence of NADPH by HPLC-MS/MS analysis", "type": "ADME, Microsome", "conditions": "read-out: Stability", "outline": "(§4)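 Incubation with mouse or human liver microsomes for 45 min, with or without NADPH. Remaining parent compound was quantified over time by HPLC-MS/MS and expressed as % remaining; intrinsic clearance is given in μL/min/mg protein.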"}, "[10]": {"assay": "Toxicity in C57BL/6 mouse assessed as change in kidney weight at 500 mg/kg, ip administered as single dose and measured after 15 days (reference value: 0.3 g)", "type": "organism-based", "conditions": "in vivo, 360 h, time 15 day", "outline": "as §2"}, "[11]": {"assay": "Oral bioavailability in C57BL/6J mouse at 9.103 mg/kg administered as single dose measured up to 24 hrs", "type": "ADME, organism-based", "conditions": "in vivo"}, "[12]": {"assay": "AUC(0 to t) in C57BL/6J mouse at 0.711 mg/kg, iv administered as single dose measured up to 24 hrs", "type": "ADME, organism-based", "set-up": "dose 0.711 mg/kg, time < 24 hrs, route iv", "conditions": "in vivo", "outline": "as §1"}, "[13]": {"assay": "Toxicity in C57BL/6 mouse assessed as change in kidney weight at 50 mg/kg, ip administered as single dose and measured after 15 days (reference value: 0.3 g)", "type": "organism-based", "conditions": "in vivo, 360 h, time 15 day", "outline": "as §2"}, "[14]": {"molecular_target": "Histamine H2 receptor (Homo sapiens) (UniProt P25021)", "sequence (P25021 whole entry)": "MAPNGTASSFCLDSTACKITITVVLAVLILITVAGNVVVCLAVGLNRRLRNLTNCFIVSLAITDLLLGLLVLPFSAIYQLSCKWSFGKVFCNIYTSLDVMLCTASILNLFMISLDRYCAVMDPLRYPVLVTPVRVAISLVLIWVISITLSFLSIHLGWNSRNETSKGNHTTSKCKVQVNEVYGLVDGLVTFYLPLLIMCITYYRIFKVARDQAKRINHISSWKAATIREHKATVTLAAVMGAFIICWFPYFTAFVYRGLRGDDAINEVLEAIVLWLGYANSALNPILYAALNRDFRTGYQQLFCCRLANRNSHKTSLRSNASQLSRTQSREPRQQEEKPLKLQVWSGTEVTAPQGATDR", "assay": "Antagonist activity at HRH2 (unknown origin) at 10 uM", "type": "functional", "set-up": "scale not given: the % may be the effect or the level left", "conditions": "filed as antagonist", "outline": "(§5)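 Single-concentration safety screen at 10 μM across a 47-target panel. GPCRs were run in antagonist mode and enzymes in inhibitor mode.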"}, "[15]": {"assay": "MRT(0 to t) in C57BL/6J mouse at 0.711 mg/kg, iv administered as single dose measured up to 24 hrs", "type": "ADME, organism-based", "conditions": "in vivo", "outline": "as §1"}, "[16]": {"assay": "Stability in mouse plasma assessed as compound remaining incubated up to 2 hrs by HPLC-MS/MS analysis", "type": "ADME, cell-free", "conditions": "read-out: Stability", "outline": "as §3"}, "[17]": {"assay": "Toxicity in C57BL/6 mouse assessed as change in body weight at 250 mg/kg, ip administered as single dose and measured after 15 days (reference value: 23.5 to 24.2 g)", "type": "organism-based", "conditions": "in vivo, 360 h, time 15 day", "outline": "as §2"}, "[18]": {"assay": "Toxicity in C57BL/6 mouse assessed as behavioral changes at 50 to 500 mg/kg, ip and measured upto 30 mins post administration", "type": "organism-based", "conditions": "in vivo, 0.5 h, dose 50-500 mg/kg", "outline": "as §2"}, "[19]": {"assay": "Tmax in C57BL/6J mouse at 0.711 mg/kg, iv administered as single dose measured up to 24 hrs", "type": "ADME, organism-based", "conditions": "in vivo", "outline": "as §1"}, "[20]": {"assay": "MRT(0 to t) in Beagle dog at 26.76 mg/kg, iv administered as single dose measured up to 24 hrs", "type": "ADME, organism-based, Canis lupus familiaris", "conditions": "in vivo", "outline": "as §1"}, "[21]": {"assay": "AUC(0 to t) in Beagle dog at 26.76 mg/kg, iv administered as single dose measured up to 24 hrs", "type": "ADME, organism-based, Canis lupus familiaris", "set-up": "dose 26.76 mg/kg, time < 24 hrs, route iv", "conditions": "in vivo", "outline": "as §1"}, "[22]": {"assay": "Metabolic stability in mouse liver microsomes assessed as intrinsic clearance incubated for 45 mins by HPLC-MS/MS analysis", "type": "ADME, Microsome", "conditions": "read-out: CLH", "outline": "as §4"}, "[23]": {"assay": "Cmax in C57BL/6J mouse at 0.711 mg/kg, iv administered as single dose measured up to 24 hrs", "type": "ADME, organism-based", "set-up": "time < 24 hrs, dose 0.711 mg/kg, route iv", "conditions": "in vivo", "outline": "as §1"}, "[24]": {"assay": "Metabolic stability in human liver microsomes assessed as intrinsic clearance incubated for 45 mins by HPLC-MS/MS analysis", "type": "ADME, Microsome", "conditions": "read-out: CLH", "outline": "as §4"}, "[25]": {"assay": "Antiproliferative activity against mouse MCA-205 cells assessed as decrease in cell viability at 10 uM measured after 72 hrs by MTT based colorimetric assay", "type": "functional"}, "[26]": {"assay": "Antitumour activity against mouse wild type MCA-205 cells implanted in C57BL/6 mouse assessed as tumor size by measuring cell killing at 5 mg/kg, IT administered starting from day 7 post inoculation and thrice a week for 2 weeks", "type": "functional", "outline": "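Female C57BL/6 mice (6 weeks old) given subcutaneous MCA205 WT fibrosarcoma in the right flank. From day 7 after inoculation, 5 mg/kg given intratumorally three times per week for two weeks; untreated controls. Tumour area recorded every 3–4 days until ethical endpoints, then tumour size at killing. Groups compared by one-way ANOVA.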"}, "[27]": {"assay": "Toxicity in C57BL/6 mouse assessed as change in kidney weight at 100 mg/kg, ip administered as single dose and measured after 15 days (reference value: 0.3 g)", "type": "organism-based", "conditions": "in vivo, 360 h, time 15 day", "outline": "as §2"}, "[28]": {"molecular_target": "Delta-type opioid receptor (Homo sapiens) (UniProt P41143)", "sequence (P41143 whole entry)": "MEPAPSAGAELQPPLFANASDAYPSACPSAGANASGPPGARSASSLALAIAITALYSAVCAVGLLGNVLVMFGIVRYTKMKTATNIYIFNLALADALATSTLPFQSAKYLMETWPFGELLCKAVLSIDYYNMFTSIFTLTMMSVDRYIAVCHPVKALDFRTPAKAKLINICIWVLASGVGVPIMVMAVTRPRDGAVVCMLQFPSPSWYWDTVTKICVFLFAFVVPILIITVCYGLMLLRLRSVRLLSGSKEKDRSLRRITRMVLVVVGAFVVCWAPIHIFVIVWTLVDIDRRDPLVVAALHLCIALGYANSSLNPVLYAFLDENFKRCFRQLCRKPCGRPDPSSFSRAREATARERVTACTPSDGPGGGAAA", "assay": "Antagonist activity at OPRD1 (unknown origin) at 10 uM", "type": "functional", "set-up": "scale not given: the % may be the effect or the level left", "conditions": "filed as antagonist", "outline": "as §5"}}, "note": "The source made the active and inactive calls. The calls are words filed in the database; no cut-off is given here."}
{"smiles": "COc1ccc(-c2cc(=O)c3c(O)cc(OP(=O)([O-])[O-])c(-c4cc(-c5cc(=O)c6c(O)cc(OP(=O)([O-])[O-])cc6o5)ccc4OC)c3o2)cc1.[Na+].[Na+].[Na+].[Na+]", "values": [{"measurement": "CL/F", "setting": "[1]", "result": 154, "unit": "mL/min/kg"}, {"measurement": "Tmax", "setting": "[2]", "result": 5, "unit": "min"}, {"measurement": "Cmax", "setting": "[3]", "result": 272, "unit": "µg/mL"}, {"measurement": "Activity", "setting": "[4]", "result": 0.1, "unit": "g"}, {"measurement": "Activity", "setting": "[5]", "result": "Active"}, {"measurement": "remaining at 2 h", "setting": "[6]", "result": 94.1, "unit": "%"}, {"measurement": "clearance", "setting": "[7]", "result": 0.69, "unit": "mL/min/kg"}, {"measurement": "Activity", "setting": "[8]", "result": 19.5, "unit": "g"}, {"measurement": "remaining at 0.75 h", "setting": "[9]", "result": 72.4, "unit": "%"}, {"measurement": "Activity", "setting": "[10]", "result": 0.2, "unit": "g"}, {"measurement": "bioavailability", "setting": "[11]", "result": 86, "unit": "%"}, {"measurement": "AUC(0-t) at 24 h", "setting": "[12]", "result": 0.0888, "unit": "µg·h/mL"}, {"measurement": "Activity", "setting": "[13]", "result": 0.3, "unit": "g"}, {"measurement": "Activity", "setting": "[14]", "result": 40, "unit": "%"}, {"measurement": "MRT last at 24 h", "setting": "[15]", "result": 54, "unit": "min"}, {"measurement": "remaining at 2 h", "setting": "[16]", "result": 98.1, "unit": "%"}, {"measurement": "Activity", "setting": "[17]", "result": 19.1, "unit": "g"}, {"measurement": "Activity", "setting": "[18]", "result": "Non-Toxic"}, {"measurement": "Tmax", "setting": "[19]", "result": 5, "unit": "min"}, {"measurement": "MRT last at 24 h", "setting": "[20]", "result": 228, "unit": "min"}, {"measurement": "AUC(0-t) at 24 h", "setting": "[21]", "result": 655, "unit": "µg·h/mL"}, {"measurement": "microsomal CLint", "setting": "[22]", "result": 8, "unit": "µL/min/mg"}, {"measurement": "Cmax", "setting": "[23]", "result": 0.323, "unit": "µg/mL"}, {"measurement": "microsomal CLint", "setting": "[24]", "result": 11, "unit": "µL/min/mg"}, {"measurement": "Activity", "setting": "[25]", "result": 20, "unit": "%"}, {"measurement": "Activity", "setting": "[26]", "result": 50, "unit": "%"}, {"measurement": "Activity", "setting": "[27]", "result": 0.2, "unit": "g"}, {"measurement": "Activity", "setting": "[28]", "result": 53, "unit": "%"}]}
